ROMK primary: modulators of human ROMK potassium channel; 130,000 compounds, 2% hits; P48048; B-score at 10 µM; Tet-inducible ROMK, thallium flux fluorescence; actives lie on both sides;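 active = signal ratio slope over the read window, or its plate-corrected B-score, at least 3 SD from the plate mean, either direction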;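 note: B-score of the F/F0 ratio slope over 7 to 12 s after thallium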
PKD1 inh: blocks activity of human protein kinase D1; Q15139; PKD1 kinase fluorescence polarization assay; inhibition, % (test concentration not listed); 200,000 compounds, 0.056% hits; AID 797; in the data active = inhibition above about 50%
KCC2 mod: modulators of human KCC2 chloride dependent transport; B-score of Tl+ flux slope (higher = more flux/activation; lower = inhibition) at 10 µM; KCC2 cells, thallium flux FluoZin-2 fluorescence; Q9H2X9; 190,000 compounds, 2.2% hits;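 active = thallium flux slope and its plate-corrected score both differing from the plate sample mean at a set confidence after two filtering rounds, in either direction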;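 note: slope of fluorescence scaled to starting intensity during 10 to 20 s after thallium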
Rad51 HR inh: blocks human Rad51 in homologous recombination; Q06609; inhibition, % at 10 µM; AID 1385; hRad51 DNA strand exchange, fluorescence dequenching; 200,000 compounds, 0.085% hits;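 active = inhibition above 40% at the single screening dose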;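 note: 0% = DMSO control wells and 100% = blanks with heterologous ssDNA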
Target sequence (Q06609 whole entry, looked up): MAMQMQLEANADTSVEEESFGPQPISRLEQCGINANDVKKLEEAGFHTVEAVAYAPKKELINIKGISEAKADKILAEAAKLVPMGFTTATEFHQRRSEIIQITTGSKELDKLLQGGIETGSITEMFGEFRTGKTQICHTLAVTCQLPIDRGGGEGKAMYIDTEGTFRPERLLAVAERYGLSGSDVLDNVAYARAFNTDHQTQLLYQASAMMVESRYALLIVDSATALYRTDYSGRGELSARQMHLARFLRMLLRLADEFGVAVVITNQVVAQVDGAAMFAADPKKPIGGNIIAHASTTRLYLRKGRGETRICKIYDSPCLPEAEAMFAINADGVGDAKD
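material = hRad51 filaments on single-stranded DNA | reagent = Donor/quencher-labelled 47-bp dsDNA substrate | compound = 10 µM final, single point | schedule = strand-exchange reaction 15 min at room temperature | measured by = fluorescein emission 520 nm, excitation 485 nm | read-out basis = % inhibition versus plate control and blank means | benchmarks = plate controls and plate blanks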
The depositor's hits bear a star; i = inactive; · = no result shown. Most compounds without a hit are left out; they make up all but 3% or so of the library.

SMILES	ROMK primary	PKD1 inh	KCC2 mod	Rad51 HR inh
C/C=C\C(=O)Nc1cccc(C2=NOC3(C2)C[C@@H](C(N)=O)N(C(=O)c2ccc(OC)cc2)C3)c1 (stereo partly drawn)	·	·	-0.71	-2
CCOc1ccc(NC(=S)N(C)C)cc1	·	·	0.86	9
O=C(NC(=S)N1CCN(Cc2ccccc2)CC1)c1cccnc1	0.48	6	-0.23	-13
Cc1ccccc1OC(=O)n1c(=S)oc2cc(Cl)ccc21	1.2	-9	2.6*	-2
OCc1cc(C(O)CNCCCCCCOCCCCc2ccccc2)ccc1O (stereo not drawn)	·	·	-3*	1
CCCCC(Nc1ncnc2ccccc12)C(=O)O (stereo not drawn)	·	-5	1.2	73*
S=c1[nH]nc(COc2ccc3ccccc3c2)o1	·	-9	-5.7*	-2
COc1ccc(C)cc1NC(=O)c1ccccc1NS(=O)(=O)c1ccc(Cl)s1	-3.7*	-6	-3.6*	-20
CCN(CC)CCN1C2=C(C(=O)CC(C)(C)C2)C(c2cccc(F)c2)C2=C1CC(C)(C)CC2=O	-0.9	2	·	-2
Cc1cccc2c1NC(=O)C2(c1ccc(O)cc1)c1ccc(O)cc1	·	1	13*	3
CCOC(=O)COc1cc2oc(=O)cc(C)c2cc1[N+](=O)[O-]	2.4	4	0.88	28
CCOC(=O)c1cc(CC)sc1NC(=O)c1ccc([N+](=O)[O-])c(N2CCOCC2)c1	0.14	-9	0.44	·
O=C1OC2(CCCCC2)OC(=O)C1=CNc1nc2ccccc2s1	0.017	7	3.7*	-5
Cc1cc(C)c2nc(SC(C)C(=O)NCC(=O)Nc3ccc(F)c(F)c3F)cc(C)c2c1 (stereo not drawn)	·	-3	12*	2
COc1ccc(-n2nnc3c(=O)n(CC(=O)N4CCCc5ccccc54)cnc32)cc1	·	0	-1.1	-6
O=C1NC(=S)/C(=C\c2ccc(-c3ccccc3Cl)o2)S1	-0.0018	-1	25*	-65
COc1ccc(/C(C)=C(\C#N)C(=O)OC(C)C)cc1OC	-1.3	1	-0.026	-3
COc1cccc2c1C(=O)c1c(O)c3c(c(O)c1C2=O)C[C@@](O)(C(=O)CO)C[C@@H]3O[C@H]1C[C@H](N)[C@@H](O)[C@H](C)O1	·	·	·	74*
O=C(NCC1CCCO1)c1ccc(Br)o1 (stereo not drawn)	0.048	1	0.06	41*
N=c1oc2ccccc2cc1-c1nc(-c2ccccc2)cs1	0.49	0	-0.014	19
CCc1c(C)nc(SCC(=O)N2CCCCC2C)[nH]c1=O (stereo not drawn)	·	2	·	·
Cc1ccc(-c2csc(NC(=O)CSc3nc(C)cc(=O)[nH]3)n2)cc1	-2.8	-13	-4.2*	3
O=C(Nc1ccc2c(c1)OCO2)C1CCN(C(=O)c2ccc(Br)cc2)CC1	-0.0044	-4	0.55	41*
Cc1ccc(-c2csc3nc[nH]c(=S)c23)cc1	10*	0	50*	2
Cc1ccc(N2CCN(c3ccc(NC(=O)CCC(=O)O)cc3)CC2)cc1	1.3	-1	0.93	13
SMILES	ROMK primary	PKD1 inh	KCC2 mod	Rad51 HR inh
Cc1nc(C)c(C(=O)Nc2ccc(Oc3ccccc3)cc2)o1	-1.2	-7	-4*	10
COc1ccc(C(c2nnnn2C(C)(C)C)N2CCN(c3nc4ccccc4s3)CC2)cc1 (stereo not drawn)	·	-1	-0.45	-2
CCc1[nH]nc2c1C(c1ccc(C)o1)C(C#N)=C(N)O2 (stereo not drawn)	-2.5	6	-0.04	·
Fc1ccc2nc(Nc3nc4c(F)cc(F)cc4s3)sc2c1	·	-7	17*	-1
CC1CCCCN1CCn1c(=S)[nH]c2ncccc2c1=O (stereo not drawn)	0.2	3	·	-2
O=C(O)c1cccc(N2C(=O)/C(=C/c3ccc(SCc4ccc(Cl)cc4)o3)SC2=S)c1	-4.2*	-4	-0.053	-134
COc1ccccc1/C=C/C1(C(=O)NC2CCCC2)CC(=O)N1c1ccccc1 (stereo not drawn)	·	·	·	11
CN(C)/C=N/C(=S)Nc1ccccc1Cl	-0.33	-8	0.26	14
O=C(CSc1ccncc1)Nc1ccc2ccccc2c1	-0.84	71*	0.11	-12
N#Cc1c(-c2ccccc2)nc(SCC(=O)N2c3ccccc3Sc3ccccc32)[nH]c1=O	·	·	-3.6	·

Bioassay records (PubChem BioAssay)
